Measurements reported in ChEMBL document CHEMBL3046592, “Organophosphorus derivatives containing piperazine dithiosemicarbazones as chemotherapeutants against fungal pathogens of sugarcane” (2005).
Values after ≈ are worked out from the molar mass of the structure shown.

Experiments:
Type in all cases: functional
Details in all cases: 168 h
[1] = system: Curvularia pallescens; test: Fungicidal activity against Cochliobolus pallescens assessed as mycelial inhibition at 1000 ppm at 28 +/- 2 degC measured after 7 days by food poison technique
Outline: (§1)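 Poisoned-food test on oatmeal agar. The compound was dissolved in 0.5 cm3 of solvent and mixed into the medium to give the stated ppm. Controls received the same amount of solvent only. A 5 mm mycelial disk, cut from the periphery of a 2-week-old culture, was placed at the plate centre. Plates were incubated 7 days at 28 ± 2 °C, in triplicate. Percent inhibition = (dc − dt)/dc × 100, using mean colony diameters of control (dc) and treatment (dt).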

[2] = system: Curvularia pallescens; test: Fungicidal activity against Cochliobolus pallescens assessed as mycelial inhibition at 10 ppm at 28 +/- 2 degC measured after 7 days by food poison technique; outline: as §1
[3] = system: Curvularia pallescens; test: Fungicidal activity against Cochliobolus pallescens assessed as mycelial inhibition at 100 ppm at 28 +/- 2 degC measured after 7 days by food poison technique; outline: as §1
[4] = system: Fusarium oxysporum; test: Fungicidal activity against Fusarium oxysporum assessed as mycelial inhibition at 1000 ppm at 28 +/- 2 degC measured after 7 days by food poison technique; outline: as §1
[5] = system: Fusarium oxysporum; test: Fungicidal activity against Fusarium oxysporum assessed as mycelial inhibition at 100 ppm at 28 +/- 2 degC measured after 7 days by food poison technique; outline: as §1
[6] = system: Colletotrichum falcatum; test: Fungicidal activity against Glomerella tucumanensis assessed as mycelial inhibition at 1000 ppm at 28 +/- 2 degC measured after 7 days by food poison technique; outline: as §1
[7] = system: Fusarium oxysporum; test: Fungicidal activity against Fusarium oxysporum assessed as mycelial inhibition at 10 ppm at 28 +/- 2 degC measured after 7 days by food poison technique; outline: as §1
[8] = system: Colletotrichum falcatum; test: Fungicidal activity against Glomerella tucumanensis assessed as mycelial inhibition at 100 ppm at 28 +/- 2 degC measured after 7 days by food poison technique; outline: as §1
[9] = system: Colletotrichum falcatum; test: Fungicidal activity against Glomerella tucumanensis assessed as mycelial inhibition at 10 ppm at 28 +/- 2 degC measured after 7 days by food poison technique; outline: as §1
[10] = system: Curvularia pallescens; test: Fungicidal activity against Cochliobolus pallescens assessed as mycelial inhibition at 28 +/- 2 degC measured after 7 days by food poison technique
[11] = system: Fusarium oxysporum; test: Fungicidal activity against Fusarium oxysporum assessed as mycelial inhibition at 28 +/- 2 degC measured after 7 days by food poison technique
[12] = system: Colletotrichum falcatum; test: Fungicidal activity against Glomerella tucumanensis assessed as mycelial inhibition at 28 +/- 2 degC measured after 7 days by food poison technique

Compound | inhibition at 1000 ppm [1] | inhibition at 10 ppm [2] | inhibition at 100 ppm [3] | inhibition at 1000 ppm [4] | inhibition at 100 ppm [5] | inhibition at 1000 ppm [6] | inhibition at 10 ppm [7] | inhibition at 100 ppm [8] | inhibition at 10 ppm [9] | MIC [10] | MIC [11] | MIC [12]
CCOP(=O)(OCC)S/C(=N\N=C\c1ccc([N+](=O)[O-])cc1)N1CCN(/C(=N\N=C\c2ccc([N+](=O)[O-])cc2)SP(=O)(OCC)OCC)CC1 | 89.2% | 35.6% | 58.2% | 62.6% | 40.2% | 65.2% | 27.5% | 40.8% | 25.8% | – | – | –
S=C(N/N=C/c1ccccc1Cl)N1CCN(C(=S)N/N=C/c2ccccc2Cl)CC1 | 66.2% | 27.4% | 47.3% | 69.2% | 42% | 60.3% | 25.5% | 30.8% | 21.2% | – | – | –
CCOP(=O)(OCC)S/C(=N/N=C/c1ccccc1Cl)N1CCN(/C(=N\N=C\c2ccccc2Cl)SP(=O)(OCC)OCC)CC1 | 88.2% | 47.7% | 86.8% | 100% | 82.4% | 85.6% | 56.8% | 70.6% | 55.2% | – | – | –
S=C(N/N=C/c1ccc(Cl)cc1)N1CCN(C(=S)N/N=C/c2ccc(Cl)cc2)CC1 | 68.4% | 38.5% | 49.2% | 64.8% | 41.6% | 68.2% | 28.7% | 35.4% | 24.8% | – | – | –
CCOP(=O)(OCC)S/C(=N/N=C/c1ccc(Cl)cc1)N1CCN(/C(=N\N=C\c2ccc(Cl)cc2)SP(=O)(OCC)OCC)CC1 | 100% | 66.6% | 88.2% | 100% | 76.2% | 100% | 37.8% | 72.8% | 42.5% | 1000 µg/mL (≈ 1.33 mM) | 1000 µg/mL (≈ 1.33 mM) | 1000 µg/mL (≈ 1.33 mM)
S=C(N/N=C/c1ccccc1)N1CCN(C(=S)N/N=C/c2ccccc2)CC1 | 57.4% | 20.6% | 32.1% | 48.8% | 25.6% | 53.6% | 14.3% | 28.9% | 14.1% | – | – | –
CCOP(=O)(OCC)S/C(=N/N=C/c1ccccc1)N1CCN(/C(=N\N=C\c2ccccc2)SP(=O)(OCC)OCC)CC1 | 75% | 32.8% | 49.5% | 66.5% | 35.6% | 73.4% | 24.8% | 40.2% | 25.8% | – | – | –
COc1ccc(/C=N/NC(=S)N2CCN(C(=S)N/N=C/c3ccc(OC)cc3)CC2)cc1 | 67.2% | 28.6% | 45.8% | 66.8% | 40.2% | 65.9% | 35.3% | 37.6% | 22.1% | – | – | –
CCOP(=O)(OCC)S/C(=N/N=C/c1ccc(OC)cc1)N1CCN(/C(=N\N=C\c2ccc(OC)cc2)SP(=O)(OCC)OCC)CC1 | 100% | 42.2% | 80.5% | 100% | 70.6% | 100% | 53.2% | 58.6% | 36.4% | 1000 µg/mL (≈ 1.35 mM) | 1000 µg/mL (≈ 1.35 mM) | 1000 µg/mL (≈ 1.35 mM)
O=[N+]([O-])c1ccc(/C=N/NC(=S)N2CCN(C(=S)N/N=C/c3ccc([N+](=O)[O-])cc3)CC2)cc1 | 59.6% | 22.7% | 31.1% | 44.8% | 23.9% | 46.6% | 16.2% | 24.3% | 11.6% | – | – | –
COC(=O)Nc1nc2ccccc2[nH]1 [CARBENDAZIM] | – | – | – | – | – | – | – | – | – | 4000 µg/mL (≈ 20.9 mM) | 3000 µg/mL (≈ 15.7 mM) | 4000 µg/mL (≈ 20.9 mM)
COC(=O)NC(=S)Nc1ccccc1NC(=S)NC(=O)OC [THIOPHANATE METHYL] | – | – | – | – | – | – | – | – | – | 4000 µg/mL (≈ 11.7 mM) | 4000 µg/mL (≈ 11.7 mM) | 4000 µg/mL (≈ 11.7 mM)
